Each block holds one compound with its values, some of them ahead of it.
What was measured:
Liver [1] = experiment: (§1) Intrinsic clearance in mouse liver microsomes at 1 uM by LC/MS analysis; type: ADME, Microsome; conditions: microsomes, 1 µM
How it was run: (§2)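 Mouse hepatic microsomes; in vitro intrinsic clearance from compound degradation during incubation, expressed as μL/min/mg.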

[2] = Partition coefficient, log D of the compound at pH 7.4 by HPLC analysis; type: physicochemical; conditions: octanol/water
How it was run: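 LogD at pH 7.4 measured with a chromatographic gLogD technique.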

Liver microsomes [3] = experiment: Drug metabolism in human liver microsomes at 1 uM by LC/MS analysis; type: ADME, Microsome
Liver microsomes [4] = experiment: Half life in rat liver microsomes; type: ADME, Microsome
Liver microsomes [5] = experiment: Drug metabolism in rat liver microsomes assessed as mono-oxygenation at 1 uM by LC/MS analysis; type: ADME, Microsome
Liver [6] = experiment: Half life in mouse liver microsomes; type: ADME, Microsome
[7] = Apparent terminal half life in Sprague-Dawley rat at […], iv; type: ADME, organism-based; design: dose 4.5 mg/kg, route intravenous; conditions: in vivo, read-out: betat1/2(app) (converted)
[8] = Drug excretion in iv dosed rat urine assessed as glutathione adduct level; type: ADME, organism-based; conditions: in vivo
[9] = Drug excretion in Sprague-Dawley rat urine at 20 mg/kg, po; type: ADME, organism-based; design: dose 20 mg/kg, route oral; conditions: read-out: Drug excretion
How it was run: (§3)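 Male Sprague–Dawley rats, nominal 20 mg/kg (19 mg/kg actual ip), given po as an aqueous HPMC suspension or ip as a suspension in aqueous vehicle with 10% DMSO; percentage of the dose excreted unchanged in urine was measured; n = 2 rats per profile.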

[10] = Volume of distribution at steady state in Sprague-Dawley rat at […], iv; type: ADME, organism-based; design: dose 4.5 mg/kg, route intravenous; conditions: in vivo, read-out: Vdss
Liver microsomes [11] = experiment: Intrinsic clearance in rat liver microsomes at 1 uM by LC/MS analysis; type: ADME, Microsome
Rattus norvegicus [12] = experiment: Bioavailability in Sprague-Dawley rat at 19 mg/kg, ip; type: ADME, organism-based; conditions: in vivo
in vivo [13] = conditions: Sprague-Dawley, rat, po, 20 mg/kg
[14] = Apparent terminal half life in Sprague-Dawley rat at 19 mg/kg, ip; type: ADME, organism-based; design: dose 19 mg/kg, route intraperitoneal; conditions: in vivo, read-out: betat1/2(app) (converted)
[15] = Drug metabolism in mouse liver microsomes assessed as mono-oxygenation at 1 uM by LC/MS analysis; type: ADME, Microsome
in vivo [16] = conditions: Sprague-Dawley, rat, ip, 19 mg/kg
[17] = Drug excretion in Sprague-Dawley rat urine at […], iv; type: ADME, organism-based; design: dose 4.5 mg/kg, route intravenous; conditions: read-out: Drug excretion
[18] = Apparent terminal half life in Sprague-Dawley rat at 20 mg/kg, po; type: ADME, organism-based; design: dose 20 mg/kg, route oral; conditions: in vivo, read-out: betat1/2(app) (converted)
Liver microsomes [19] = experiment: Half life in human liver microsomes; type: ADME, Microsome
[20] = Drug metabolism in mouse liver microsomes at 1 uM by LC/MS analysis; type: ADME, Microsome
[21] = Drug degradation assessed as reactivity with reduced glutathione ethyl ester; type: physicochemical
[22] = Plasma clearance in Sprague-Dawley rat at […], iv; type: ADME, organism-based; design: dose 4.5 mg/kg, route intravenous
[23] = Cmax in Sprague-Dawley rat at 19 mg/kg, ip; type: ADME, organism-based; design: dose 19 mg/kg, route intraperitoneal; conditions: in vivo
[24] = Cmax in Sprague-Dawley rat at 20 mg/kg, po; type: ADME, organism-based; design: dose 20 mg/kg, route oral; conditions: in vivo
[25] = Drug excretion in Sprague-Dawley rat urine at 19 mg/kg, ip; type: ADME, organism-based; design: dose 19 mg/kg, route intraperitoneal; conditions: read-out: Drug excretion; how it was run: as §3
Rattus norvegicus [26] = experiment: Oral bioavailability in Sprague-Dawley rat at 20 mg/kg; type: ADME, organism-based; conditions: in vivo
Liver microsomes [27] = experiment: Intrinsic clearance in human liver microsomes at 1 uM by LC/MS analysis; type: ADME, Microsome
[28] = Drug metabolism in mouse liver microsomes assessed as bis-oxygenation at 1 uM by LC/MS analysis; type: ADME, Microsome
[29] = as §1; type: ADME, Microsome; conditions: liver microsomes, read-out: CLH; how it was run: as §2
[30] = Drug metabolism in mouse liver microsomes assessed as O-demethylation at 1 uM by LC/MS analysis; type: ADME, Microsome
[31] = Drug metabolism in mouse liver microsomes assessed as morpholine ring cleavage at 1 uM by LC/MS analysis; type: ADME, Microsome
Liver microsomes [32] = experiment: Drug metabolism in rat liver microsomes at 1 uM by LC/MS analysis; type: ADME, Microsome
[33] = Plasma clearance in Sprague-Dawley rat at 1 mg/kg, iv; type: ADME, organism-based; design: dose 1 mg/kg, route intravenous
How it was run: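 Male Sprague–Dawley rats given a nominal 1 mg/kg iv dose as a solution in aqueous vehicle containing 40% (v/v) propylene glycol. Plasma concentration–time profiles were measured, with each profile the average of n = 2 rats. Plasma clearance was derived from the iv profile.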

[34] = Apparent terminal half life in Sprague-Dawley rat at 1 mg/kg, iv; type: ADME, organism-based; design: dose 1 mg/kg, route intravenous; conditions: in vivo, read-out: betat1/2(app) (converted)
How it was run: (§4)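 Male Sprague–Dawley rats, single iv dose as solution in aqueous vehicle with 40% (v/v) propylene glycol; serial plasma concentrations, profiles averaged from n = 2 rats; urine collected for unchanged drug. Half-life, steady-state volume of distribution and plasma clearance taken from plasma concentration–time profiles.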

[35] = Cmax in Sprague-Dawley rat at 19 mg/kg, po; type: ADME, organism-based; design: dose 19 mg/kg, route oral; conditions: in vivo
in vivo [36] = conditions: Sprague-Dawley, rat, po, 19 mg/kg
Rattus norvegicus [37] = experiment: Oral bioavailability in Sprague-Dawley rat at 19 mg/kg; type: ADME, organism-based; conditions: in vivo
[38] = Volume of distribution at steady state in Sprague-Dawley rat at 1 mg/kg, iv; type: ADME, organism-based; design: dose 1 mg/kg, route intravenous; conditions: in vivo, read-out: Vdss; how it was run: as §4
[39] = Drug metabolism in mouse liver microsomes assessed as glucuronide metabolite formation at 1 uM by LC/MS analysis; type: ADME, Microsome

SMILES: CCOC(=O)C1=C(C)N/C(=C/c2ccn(-c3ccccc3C(F)(F)F)c2)C1=O
Microsomal intrinsic clearance (CLint) (Liver [1]): 160 µL/min/mg

SMILES: CC1=C(C(=O)OCc2ccccc2)C(=O)/C(=C\c2cc(C)n(-c3ccccc3C(F)(F)F)c2C)N1
Microsomal intrinsic clearance (CLint) (Liver [1]): 560 µL/min/mg

SMILES: CCOC(=O)C1=C(C)N/C(=C/c2cc(C)n(-c3ccccc3C(F)(F)F)c2C)C1=O
Drug metabolism (Liver microsomes [3]): Not Active
Drug metabolism (Liver microsomes [5]): Active
Drug excretion [8]: Not Active
F (Rattus norvegicus [12]): 45.7%
Drug metabolism [15]: Active
Tmax (in vivo [16]): 0.25 h
Drug metabolism [20]: Not Active
Stability [21]: Stable
dose excreted [25]: 0.01%
F (Rattus norvegicus [26]): 6%

SMILES: CCOC(=O)C1=C(C)N/C(=C/c2cc(C)n(-c3cccc(OC)c3)c2C)C1=O
Microsomal intrinsic clearance (CLint) (Liver [1]): 150 µL/min/mg
logD [2]: 2.9

SMILES: CCOC(=O)C1=C(C)N/C(=C/c2cc(C)n(-c3ccc(Cl)cc3)c2C)C1=O
Microsomal intrinsic clearance (CLint) (Liver [1]): 72 µL/min/mg
logD [2]: 3.4

SMILES: CCOC(=O)C1=C(C)N/C(=C/c2cc(C)n(-c3ccc(CN(C)C)cc3)c2C)C1=O
Microsomal intrinsic clearance (CLint) (Liver [1]): 31 µL/min/mg
logD [2]: 8.3

SMILES: CCOC(=O)C1=C(C)N/C(=C/c2cc(CC)n(-c3ccccc3C(F)(F)F)c2CC)C1=O
Microsomal intrinsic clearance (CLint) (Liver [1]): 140 µL/min/mg
Drug metabolism [15]: Active

SMILES: CCOC(=O)C1=C(C)N/C(=C/c2ccn(-c3ccc(C(F)(F)F)cc3)c2)C1=O
Microsomal intrinsic clearance (CLint) (Liver [1]): 140 µL/min/mg
Drug metabolism [15]: Active

SMILES: CCOC(=O)C1=C(C)N/C(=C/c2cc(C)n(-c3ccc(CN4CCOCC4)cc3)c2C)C1=O
Microsomal intrinsic clearance (CLint) (Liver [1]): 56 µL/min/mg
logD [2]: 6.7

SMILES: CC1=C(C(N)=O)C(=O)/C(=C\c2cc(C)n(-c3ccccc3C(F)(F)F)c2C)N1
Drug metabolism [15]: Active

SMILES: CCOC(=O)C1=C(C)N/C(=C/c2cc(C)n(-c3ccc(F)cc3F)c2C)C1=O
Microsomal intrinsic clearance (CLint) (Liver [1]): 77 µL/min/mg
Drug metabolism [15]: Active
logD [2]: 3

SMILES: CCOC(=O)C1=C(C)N/C(=C/c2cc(C)n(-c3cc(OC)c(OC)c(OO)c3)c2C)C1=O
microsomal CLint at 1 µM [29]: 63 µL/min/mg
logD [2]: 2.6

SMILES: CCOC(=O)C1=C(C)N/C(=C/c2cc(C)n(-c3ccc(N4CCOCC4)cc3)c2C)C1=O
Microsomal intrinsic clearance (CLint) (Liver [1]): 31 µL/min/mg
Drug metabolism [31]: Active
logD [2]: 3.3

SMILES: CCOC(=O)C1=C(C)N/C(=C/c2cc(C)n(-c3ccc(OC)cc3)c2C)C1=O
Microsomal intrinsic clearance (CLint) (Liver [1]): 54 µL/min/mg
Drug metabolism [15]: Active
logD [2]: 3

SMILES: CCOC(=O)C1=C(C)N/C(=C/c2cc(C)n(-c3ccc(C(F)(F)F)cc3)c2C)C1=O
Drug metabolism (Liver microsomes [32]): Not Active
Drug metabolism (Liver microsomes [3]): Not Active
t1/2 (Liver microsomes [4]): 0.933 h
t1/2 (Liver [6]): 0.548 h
clearance [33]: 22 mL/min/kg
half-life [34]: 87 h
Microsomal intrinsic clearance (CLint) (Liver [1]): 53 µL/min/mg
Cmax [35]: 190 nM
CLH (Liver microsomes [11]): 31 µL/min/mg
Tmax (in vivo [36]): 1.67 h
F (Rattus norvegicus [37]): 4%
t1/2 (Liver microsomes [19]): 0.583 h
Drug metabolism [20]: Not Active
Vd [38]: 19 L/kg
CLH (Liver microsomes [27]): 49 µL/min/mg
logD [2]: 3.4

SMILES: CC1=CC(=O)/C(=C\c2cc(C)n(-c3ccccc3C(F)(F)F)c2C)N1
Microsomal intrinsic clearance (CLint) (Liver [1]): 23 µL/min/mg

Continued, values first:

Microsomal intrinsic clearance (CLint) (Liver [1]): 60 µL/min/mg
logD [2]: 8.5
SMILES: CCOC(=O)C1=C(C)N/C(=C/c2cc(C)n(-c3ccc(CN4CCCCC4)cc3)c2C)C1=O

Microsomal intrinsic clearance (CLint) (Liver [1]): 97 µL/min/mg
logD [2]: 3.4
SMILES: CCOC(=O)C1=C(C)N/C(=C/c2cc(C)n(-c3cccc(C(F)(F)F)c3)c2C)C1=O

Microsomal intrinsic clearance (CLint) (Liver [1]): 58 µL/min/mg
SMILES: CCOC(=O)C1=C(C)N/C(=C/c2cc(C)n(-c3ccc(S(=O)(=O)C(F)(F)F)cc3)c2C)C1=O

Microsomal intrinsic clearance (CLint) (Liver [1]): 66 µL/min/mg
Drug metabolism [15]: Active
SMILES: CCOC(=O)C1=C(C)N/C(=C/c2cc(C)n(-c3ccc(SC)cc3)c2C)C1=O

Microsomal intrinsic clearance (CLint) (Liver [1]): 61 µL/min/mg
Drug metabolism [15]: Active
Drug metabolism [28]: Active
logD [2]: 3.2
SMILES: CCOC(=O)C1=C(C)N/C(=C/c2cc(C)n(-c3ccncc3)c2C)C1=O

Microsomal intrinsic clearance (CLint) (Liver [1]): 82 µL/min/mg
logD [2]: 2.1
SMILES: CCOC(=O)C1=C(C)N/C(=C/c2cc(C)n(-c3cccnc3)c2C)C1=O

Microsomal intrinsic clearance (CLint) (Liver [1]): 76 µL/min/mg
Drug metabolism [15]: Active
SMILES: CCOC(=O)C1=C(C)N/C(=C/c2cc(C)n(-c3ccc(SC(F)(F)F)cc3)c2C)C1=O

Microsomal intrinsic clearance (CLint) (Liver [1]): 100 µL/min/mg
SMILES: CCOC(=O)C1=C(C)N/C(=C/c2cc(C)n(Cc3ccc(C(F)(F)F)cc3)c2C)C1=O

microsomal CLint at 1 µM [29]: 94 µL/min/mg
Drug metabolism [15]: Active
logD [2]: 2.9
SMILES: CCOC(=O)C1=C(O)/C(=C\c2cc(C)n(-c3ccc(F)cc3)c2C)N=C1C

Microsomal intrinsic clearance (CLint) (Liver [1]): 56 µL/min/mg
Drug metabolism [30]: Active
logD [2]: 3.4
SMILES: CCOC(=O)C1=C(C)N/C(=C/c2cc(C)n(-c3ccc(N(C)C)cc3)c2C)C1=O

Microsomal intrinsic clearance (CLint) (Liver [1]): 86 µL/min/mg
Drug metabolism [15]: Active
Drug metabolism [28]: Active
SMILES: CC1=C(C(=O)OC(C)(C)C)C(=O)/C(=C\c2cc(C)n(-c3ccccc3C(F)(F)F)c2C)N1

Microsomal intrinsic clearance (CLint) (Liver [1]): 62 µL/min/mg
logD [2]: 3.4
SMILES: CCOC(=O)C1=C(C)N/C(=C/c2cc(C)n(-c3ccc(Br)cc3)c2C)C1=O

Microsomal intrinsic clearance (CLint) (Liver [1]): 22 µL/min/mg
Drug metabolism [39]: Active
logD [2]: 5.8
SMILES: CC1=C(C(=O)O)C(=O)/C(=C\c2cc(C)n(-c3ccccc3C(F)(F)F)c2C)N1
